# Measurements from ChEMBL document CHEMBL1122032, “Dopaminergic activity of substituted 6-chloro-1-phenyl-2,3,4,5-tetrahydro-1H-3-benzazepines” (J Med Chem, 1982).
# The source made the active and inactive calls. No cut-off for these calls is given here.
# Experiments:
# [1] = Selectivity ratio of compound as ratio of ED15 relative to mean arterial blood pressure(MABP) ED20; type: functional
# Outline: (§1)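 Secondary renal screen in anesthetized dogs: cumulative dose-response by infusing drug at progressively increasing rates, 5 min per dose level. RVR ED15 is the average minimum cumulative dose lowering RVR by 15%; maximum effect is the average maximum % fall in RVR. Selectivity ratios are separations between RVR ED15 and doses giving 30% change in iliac vascular resistance, 20% in MABP, 20% in HR.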
# Canis familiaris [2] = assay: Compound was evaluated for determining renal vascular resistance(iv) in dogs; type: functional, Canis lupus familiaris; outline: as §1
# [3] = Selectivity ratio of compound as ED15 relative to heart rate(HR) ED20; type: functional; outline: as §1
# Canis familiaris [4] = species on record: Canis familiaris; assay: Compound was evaluated for average maximum percent decrease in renal vascular resistance in dogs; type: functional, Canis lupus familiaris; outline: as §1
# [5] = Selectivity ratio of Compound as ratio of ED15 relative to iliac vascular resistance(IVR) ED30; type: functional; outline: as §1
# Rattus norvegicus [6] = species on record: Rattus norvegicus; assay: Adenylase cyclase activity in rat striatal membranes at the concentration of 10e-6; type: functional; details: Striatum, Membrane
# Canis familiaris [7] = species on record: Canis familiaris; assay: Renal blood flow was measured in dogs; Highly significant activity; type: functional, organism-based; details: Canis lupus familiaris; Kidney
# Rattus norvegicus [8] = species on record: Rattus norvegicus; assay: Adenylase cyclase activity in rat striatal membranes at the concentration of 10e-5; type: functional; details: Striatum, Membrane
# Rattus norvegicus [9] = assay: Central dopaminergic activity against contralateral rotation(1000) in lesioned rats at the dose of 10 mg/kg (p.o.) in 2 h; type: functional; details: route oral
# Outline: (§2)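 Oral dosing in rats with substantia nigra lesions, scoring contralateral rotations. RD1000 is the minimum dose producing 1000 turns in 2 h.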
# Canis familiaris [10] = species on record: Canis familiaris; assay: Renal vascular resistance was calculated as the ratio of the mean arterial blood pressure / mean renal blood flow; I=Inactive; type: functional, organism-based; details: Canis lupus familiaris
# Rattus norvegicus [11] = assay: Central dopaminergic activity for minimum concentration which produced 500 rotations(ip) in 2 h; type: functional
# Outline: (§3)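 Rats with substantia nigra lesions scored for contralateral rotation after intraperitoneal dosing (routine), oral dosing for selected compounds, or intracaudal administration for intrinsic activity. RD500 and RD1000 are the minimum doses giving 500 and 1000 turns, respectively, in 2 h.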
# Canis familiaris [12] = species on record: Canis familiaris; assay: Renal vascular resistance was calculated as the ratio of the mean arterial blood pressure / mean renal blood flow; Significant activity; type: functional, organism-based; details: Canis lupus familiaris
# Canis familiaris [13] = species on record: Canis familiaris; assay: Renal blood flow was measured in dogs; Significant activity; type: functional, organism-based; details: Canis lupus familiaris; Kidney
# Rattus norvegicus [14] = assay: Central dopaminergic activity against contralateral rotation(1000) in lesioned rats(po) in 2 h; type: functional; outline: as §2
# Rattus norvegicus [15] = assay: Central dopaminergic activity for minimum concentration which produced 500 rotations at the dose of 2 mg/kg (i.p.) in 2 h; I=Inactive; type: functional, organism-based; design: dose 2 mg/kg; outline: as §3
# Rattus norvegicus [16] = assay: Central dopaminergic activity for minimum concentration which produced 500 rotations at the dose of 10 mg/kg (i.p.) in 2 h; type: functional; details: route intraperitoneal; outline: as §3
# Rattus norvegicus [17] = species on record: Rattus norvegicus; assay: Adenylase cyclase activity in rat striatal membranes; type: functional, organism-based, Membrane; details: Striatum
# Rattus norvegicus [18] = assay: Central dopaminergic activity for minimum concentration which produced 500 rotations at the dose of 10 mg/kg (i.p.) in 2 h; I=Inactive; type: functional, organism-based; design: dose 10 mg/kg; outline: as §3
# Rattus norvegicus [19] = species on record: Rattus norvegicus; assay: Central dopaminergic activity against contralateral rotation(500) in lesioned rats(ic) in 2 h; type: functional; outline: as §3
# Canis familiaris [20] = species on record: Canis familiaris; assay: Renal vascular resistance was calculated as the ratio of the mean arterial blood pressure / mean renal blood flow; Highly significant activity; type: functional, organism-based; details: Canis lupus familiaris
# Rattus norvegicus [21] = assay: Central dopaminergic activity against contralateral rotation(1000) in lesioned rats at the dose of 5.8(po) in 2 h; I=Inactive; type: functional, organism-based; outline: as §2
# Canis familiaris [22] = species on record: Canis familiaris; assay: Renal blood flow was measured in dogs; I=Inactive; type: functional, organism-based; details: Canis lupus familiaris; Kidney
DA response (Rattus norvegicus [6]) [%],DA response (Rattus norvegicus [8]) [%],Compound,Ratio [1],RVR ED15 (Canis familiaris [2]) [µg/kg],Ratio [3],Decrease RVR (Canis familiaris [4]) [%],Ratio [5],RBF (Canis familiaris [7]),RVR (Canis familiaris [10]),RD500 (Rattus norvegicus [11]) [mg/kg],RBF (Canis familiaris [13]),RVR (Canis familiaris [20]),other results
–,–,Br.Oc1ccc(C2CNCCc3c2cc(O)c(O)c3Cl)cc1Br (stereo unspecified),>2995,2,>2995,26,15,–,–,–,–,–,–
92,83,Br.C=CCN1CCc2c(cc(O)c(O)c2Cl)C(c2cccc(Cl)c2)C1 (stereo unspecified),>6072,22,>6072,38,> 6070,Highly significant activity,inactive,0.11,–,–,RD1000 (Rattus norvegicus [9]): 1160 turns/2 h
51,64,Cl.Oc1cc2c(c(Cl)c1O)CCN(Cc1cccs1)CC2c1ccccc1 (stereo unspecified),–,–,–,–,–,–,–,0.063,Significant activity,–,RVR (Canis familiaris [12]): Significant activity; RD1000 (Rattus norvegicus [14]): 5.8 mg/kg
–,–,CCCN1CCc2c(cc(O)c(O)c2Cl)C(c2ccccc2)C1 (stereo unspecified),–,–,–,–,–,–,inactive,–,Significant activity,–,RD500 (Rattus norvegicus [15]): inactive
–,–,Br.OCCN1CCc2c(cc(O)c(O)c2Cl)C(c2ccccc2)C1 (stereo unspecified),>6072,4.5,>6072,42,929,–,inactive,–,Significant activity,–,Contralateral turns in 2 h (Rattus norvegicus [16]): 1310 turns/2 h
–,–,Br.Oc1cccc(C2CNCCc3c2cc(O)c(O)c3Cl)c1 (stereo unspecified),>6072,0.35,1029,49,34,–,–,–,Significant activity,–,RVR (Canis familiaris [12]): Significant activity; EC50 (Rattus norvegicus [17]): 45 nM; RD500 (Rattus norvegicus [18]): inactive
–,–,Br.Oc1ccc(C2CNCCc3c2cc(O)c(O)c3Cl)cc1Cl (stereo unspecified),-3,99,0,56,-1,–,inactive,–,Significant activity,–,RD500 (Rattus norvegicus [18]): inactive
–,–,Br.Oc1cc2c(c(Cl)c1O)CCNCC2c1ccccc1 (stereo unspecified),–,3.5,–,39,–,Active,–,0.03,–,Active,RD1000 (Rattus norvegicus [14]): 4.04 mg/kg; RD500 (Rattus norvegicus [19]): 0.22 ug rat-1
59,64,Br.Oc1cc2c(c(Cl)c1O)CCNCC2c1cccc(C(F)(F)F)c1 (stereo unspecified),>6072,8,75,44,10,Highly significant activity,–,0.71,–,Significant activity,RD1000 (Rattus norvegicus [21]): inactive
30,55,Br.Cc1ccccc1C1CNCCc2c1cc(O)c(O)c2Cl (stereo unspecified),–,–,–,–,–,–,inactive,–,–,–,Contralateral turns in 2 h (Rattus norvegicus [16]): 663 turns/2 h; RBF (Canis familiaris [22]): inactive
22,13,Br.CN1CCc2c(cc(O)c(O)c2Cl)C(c2cccc(Cl)c2)C1 (stereo unspecified),–,–,–,–,–,–,inactive,0.03,–,–,RD1000 (Rattus norvegicus [14]): 3.2 mg/kg; RBF (Canis familiaris [22]): inactive
48,55,Br.CCN1CCc2c(cc(O)c(O)c2Cl)C(c2ccccc2)C1 (stereo unspecified),18,45,>6072,16,0.1,Highly significant activity,–,0.015,–,Significant activity,RD1000 (Rattus norvegicus [14]): 4.9 mg/kg
–,–,Br.C=CCN1CCc2c(cc(O)c(O)c2Cl)C(c2ccccc2)C1 (stereo unspecified),–,–,–,–,–,Active,–,0.03,–,Active,–
41,82,Cl.Oc1cc2c(c(Cl)c1O)CCN(Cc1ccco1)CC2c1ccccc1 (stereo unspecified),>6072,200,>6072,26,> 6070,Highly significant activity,–,–,–,Significant activity,Contralateral turns in 2 h (Rattus norvegicus [16]): 611 turns/2 h
–,–,Br.Oc1cc(C2CNCCc3c2cc(O)c(O)c3Cl)ccc1Cl (stereo unspecified),>249,61,>249,25,> 249,Highly significant activity,–,–,–,Significant activity,RD500 (Rattus norvegicus [18]): inactive
